{"source": "paper PMC10195017", "about": "(Journal of Immunotherapy and Precision Oncology, 2023)", "key": {"[1]": {"tested_on": "MC38", "assay": "In vivo tumor growth, MC38 syngeneic tumor model", "set-up": "species or system C57BL/6J mice", "outline": "(§1)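 Mice were 6-week-old male C57BL/6J, n = 10 per cohort. Tumor cells were trypsinized and spun 400g for 5 min, then put into the right hind flank: MC38 1 × 10^6 in 50:50 Cultrex:PBS, D4M.3A 1 × 10^6 in PBS, B16.F10 0.5 × 10^6 in HBSS. Test compound given once daily IP or by oral gavage from day 7 (B16.F10), 8 (MC38) or 9 (D4M.3A). Anti-PD-1, 200 μg IP ×3, every other day, 6 h after compound. Caliper volume = w² × l/2. Two-way ANOVA/Bonferroni on last treatment day.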"}, "[2]": {"tested_on": "D4M.3A", "assay": "In vivo tumor growth, D4M.3A syngeneic tumor model", "set-up": "species or system C57BL/6J mice", "conditions": "for tumor growth, comparison of both salt forms: 32 mg/kg IP, QD, D4M.3A tumor-challenged mice, with and without anti-PD-1; for tumor growth, combination effect: combination with anti-PD-1, D4M.3A model; for tumor growth response: monotherapy, poorly immunogenic D4M.3A model, high doses of MPT-0118 or MPT-0308", "outline": "as §1"}, "[3]": {"tested_on": "B16.F10", "assay": "In vivo tumor growth, B16.F10 syngeneic tumor model", "set-up": "species or system C57BL/6J mice", "conditions": "combination with anti-PD-1", "outline": "as §1"}, "[4]": {"tested_on": "tumor-infiltrating Tregs", "assay": "Flow cytometry of tumor-infiltrating Tregs in D4M.3A-injected mice", "format": "in vivo, C57BL/6J mice", "conditions": "combination therapy with anti-PD-1; D4M.3A tumors; mean ± SEM; pooled MPT-0118 and MPT-0308 (n = 16)"}, "[5]": {"molecular_target": "T1, MALT1 (Mus musculus, UniProt Q2TBA3)", "T1 sequence (Q2TBA3 1-832)": "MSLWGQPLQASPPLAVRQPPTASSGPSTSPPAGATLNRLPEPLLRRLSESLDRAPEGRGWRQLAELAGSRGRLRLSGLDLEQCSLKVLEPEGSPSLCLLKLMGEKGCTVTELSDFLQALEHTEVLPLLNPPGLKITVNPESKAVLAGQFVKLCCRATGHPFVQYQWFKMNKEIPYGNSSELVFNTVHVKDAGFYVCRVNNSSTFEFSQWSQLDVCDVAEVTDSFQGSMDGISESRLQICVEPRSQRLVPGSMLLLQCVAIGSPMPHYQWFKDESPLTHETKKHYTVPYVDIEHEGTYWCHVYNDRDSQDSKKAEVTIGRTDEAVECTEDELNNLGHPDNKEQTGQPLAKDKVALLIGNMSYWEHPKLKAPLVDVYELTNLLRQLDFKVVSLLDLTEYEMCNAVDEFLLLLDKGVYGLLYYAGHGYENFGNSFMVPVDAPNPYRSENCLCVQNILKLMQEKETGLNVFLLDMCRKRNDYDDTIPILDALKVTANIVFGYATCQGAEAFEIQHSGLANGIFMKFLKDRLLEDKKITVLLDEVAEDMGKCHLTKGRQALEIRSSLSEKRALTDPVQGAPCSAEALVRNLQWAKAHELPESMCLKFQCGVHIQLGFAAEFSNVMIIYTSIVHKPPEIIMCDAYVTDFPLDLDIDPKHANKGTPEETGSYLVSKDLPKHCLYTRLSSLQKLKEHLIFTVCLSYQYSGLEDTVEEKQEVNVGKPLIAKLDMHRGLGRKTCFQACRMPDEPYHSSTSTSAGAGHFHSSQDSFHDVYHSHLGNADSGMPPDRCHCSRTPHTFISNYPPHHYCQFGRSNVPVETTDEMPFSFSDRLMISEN", "assay": "MALT1-cleaved CYLD-ct flow cytometry assay in murine CD4+ T cells", "format": "cell-based", "conditions": "for MALT1 inhibition: murine CD4+ T cells", "outline": "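Murine CD4+ T cells were treated with a dose titration of the test compound or DMSO, then stimulated with PMA plus ionomycin. MALT1 activity was read by flow cytometry as the CYLD C-terminal cleavage product. Detection used the in-house neoepitope monoclonal 25F10, which recognizes both human and mouse cleaved CYLD. Median fluorescence intensity was compared with DMSO-treated cells. n = 3, mean ± SEM.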"}, "[6]": {"tested_on": "D4M.3A murine melanoma tumor spheroids", "assay": "Viability of cell-line-derived D4M.3A tumor spheroids", "format": "cell-based, mouse", "conditions": "doses up to 10 μM; day 4", "outline": "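D4M.3A cell-line-derived tumor spheroids were embedded in collagen in a 3D microfluidic device (gel set 30 min, 37 °C). They were cultured in DMEM with the test compound at 0.3–10 μM for 4 days. Live/dead staining used Hoechst 33342/propidium iodide (45 min, 37 °C, 5% CO2), followed by fluorescence imaging and total raw cell area per dye. Live signal was expressed as percent change or log2 fold change relative to untreated control.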"}, "[7]": {"tested_on": "MC38 MDOTS", "assay": "Viability of MC38 MDOTS", "format": "cell-based, mouse", "conditions": "day 6", "outline": "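MC38-derived spheroids kept their resident immune cells. They were mixed with collagen, loaded into the central gel region of a 3D microfluidic device, and set for 30 min at 37 °C. They were then hydrated with DMEM containing test compound 3 μM ± anti-mouse IFNγ 10 μg/mL, or anti-IFNγ alone, for 6 days. Viability was read by Hoechst 33342/propidium iodide staining (45 min, 37 °C, 5% CO2) and fluorescence imaging of total cell area per dye. Live signal was expressed as percent or log2 fold change versus control.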"}, "[8]": {"assay": "Plasma and tumor pharmacokinetics at steady-state in D4M.3A tumor-bearing mice", "format": "in vivo, C57BL/6J mice", "conditions": "64 mg/kg/day oral, steady-state after 21 days", "outline": "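Male C57BL/6J mice bearing D4M.3A tumors were pretreated for 21 days with the test compound (succinate salt) at 64 mg/kg orally. Plasma and tumor drug concentrations were then measured at steady state.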"}, "[9]": {"tested_on": "circulating Tregs", "assay": "Circulating Treg frequencies in non-tumor-bearing rats", "format": "in vivo, Harlan Sprague Dawley rats", "conditions": "30 mg/kg orally, daily, 15 days; female rats; vs vehicle", "outline": "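Female Harlan Sprague Dawley rats, non-tumor-bearing, received the test compound at 30 mg/kg orally once daily for 15 days, with a vehicle group (n = 5 per cohort). Blood was drawn from the same animals on days −1, 3, 5, 7, 10 and 14. After red cell lysis, samples got viability dye, CD3/CD4/CD8/CD25 surface staining, fixation and permeabilization, and FoxP3 staining. Tregs (CD3+CD4+CD8α−FoxP3+) were counted as % of CD4+ cells and normalized to day −1 (100%). Unpaired t test per time point […].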"}, "[10]": {"tested_on": "PDOTS", "assay": "Viability of patient-derived organotypic tumor spheroids", "format": "cell-based, human", "conditions": "5 μM in combination with anti-PD-1, + αIFNγ 10 μg/mL", "outline": "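Colorectal cancer and melanoma resection samples were made into organotypic spheroids that kept their native immune cells. These were embedded in collagen in a 3D microfluidic device and cultured 5–7 days in DMEM with the test compound (3–5 μM). Arms were ± pembrolizumab 250 μg/mL, each ± anti-human IFNγ 10 μg/mL. Viability was measured by Hoechst 33342/propidium iodide imaging (45 min, 37 °C, 5% CO2) as live cell area. Results were given as percent change versus untreated control.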"}, "[11]": {"tested_on": "MALT1", "conditions": "cited from earlier work"}, "[12]": {"tested_on": "Tregs", "conditions": "rats; efficacious treatment; cited from earlier work"}, "[13]": {"tested_on": "Tregs", "conditions": "dogs; efficacious treatment; cited from earlier work"}, "[14]": {"tested_on": "Tregs", "conditions": "mice; 8 mg/kg twice a day IP and 16 mg/kg every day IP; cited from earlier work"}, "[15]": {"assay": "pKa", "format": "physicochemical"}, "[16]": {"assay": "Octanol-water partition coefficient", "format": "physicochemical"}, "[17]": {"assay": "Aqueous solubility", "format": "physicochemical"}, "[18]": {"tested_on": "Caco-2", "assay": "Caco-2 permeability", "format": "in vitro ADME", "conditions": "Caco-2 assay"}, "[19]": {"molecular_target": "P-gp (Homo sapiens, UniProt P08183)", "sequence (P08183 whole entry)": "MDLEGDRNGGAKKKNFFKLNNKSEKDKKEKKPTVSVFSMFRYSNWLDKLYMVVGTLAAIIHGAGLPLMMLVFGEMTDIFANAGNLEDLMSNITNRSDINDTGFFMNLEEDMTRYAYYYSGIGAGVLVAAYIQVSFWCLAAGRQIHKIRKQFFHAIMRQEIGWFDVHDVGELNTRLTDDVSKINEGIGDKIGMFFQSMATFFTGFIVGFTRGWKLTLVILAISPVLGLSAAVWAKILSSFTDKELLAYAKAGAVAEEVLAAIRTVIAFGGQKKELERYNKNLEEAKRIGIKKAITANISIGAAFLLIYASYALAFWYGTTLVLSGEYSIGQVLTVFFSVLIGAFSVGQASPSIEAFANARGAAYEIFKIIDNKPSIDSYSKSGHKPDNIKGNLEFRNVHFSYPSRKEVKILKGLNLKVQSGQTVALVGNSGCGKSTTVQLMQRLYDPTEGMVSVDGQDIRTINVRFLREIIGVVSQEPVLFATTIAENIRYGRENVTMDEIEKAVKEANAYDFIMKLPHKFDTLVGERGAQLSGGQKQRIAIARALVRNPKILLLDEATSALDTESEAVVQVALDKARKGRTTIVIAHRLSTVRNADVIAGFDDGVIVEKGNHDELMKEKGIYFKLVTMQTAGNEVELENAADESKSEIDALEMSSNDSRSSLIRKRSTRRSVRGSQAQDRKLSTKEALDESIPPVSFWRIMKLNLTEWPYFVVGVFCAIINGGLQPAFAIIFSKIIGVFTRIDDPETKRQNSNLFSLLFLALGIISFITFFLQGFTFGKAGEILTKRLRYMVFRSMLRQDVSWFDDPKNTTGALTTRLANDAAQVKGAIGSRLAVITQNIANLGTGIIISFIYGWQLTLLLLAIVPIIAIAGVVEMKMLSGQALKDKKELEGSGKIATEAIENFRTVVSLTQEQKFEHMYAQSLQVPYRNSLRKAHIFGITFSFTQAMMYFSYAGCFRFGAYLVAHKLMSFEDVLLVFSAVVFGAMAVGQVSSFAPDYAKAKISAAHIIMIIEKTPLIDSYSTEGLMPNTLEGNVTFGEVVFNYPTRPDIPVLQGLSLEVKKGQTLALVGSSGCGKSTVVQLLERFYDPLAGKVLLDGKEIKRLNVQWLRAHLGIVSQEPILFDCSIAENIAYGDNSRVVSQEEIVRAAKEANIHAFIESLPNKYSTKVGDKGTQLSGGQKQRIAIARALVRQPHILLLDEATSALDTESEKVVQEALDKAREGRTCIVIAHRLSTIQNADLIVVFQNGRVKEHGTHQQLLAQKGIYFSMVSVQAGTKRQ", "assay": "MDCK-MDR1 permeability", "format": "in vitro ADME"}, "[20]": {"assay": "Plasma pharmacokinetics in male C57BL/6J mice after a single dose", "format": "in vivo", "conditions": "non-tumor-bearing animals"}}, "note": "“Also recorded” adds a separate entry of the source. Like-named read-outs stand apart in the source and are kept apart here.", "data": [{"smiles": "CN1CCC[C@H](CN2c3ccccc3Sc3ccccc32)C1.Cl", "note": "[MPT-0308, (S)-mepazine hydrochloride]", "values": [{"measurement": "tumor growth, combination effect", "setting": "[1]; high dose in combination with anti-PD-1, MC38 model", "value": "additive effect"}, {"measurement": "tumor growth", "setting": "[1]; monotherapy, immunogenic MC38 model", "value": "significant inhibition of tumor growth"}, {"measurement": "tumor growth, comparison of both salt forms", "setting": "[2]", "value": "comparable effects on tumor growth"}, {"measurement": "tumor growth, combination effect", "setting": "[2]", "value": "clear synergy"}, {"measurement": "tumor growth response", "setting": "[2]", "value": "consistently responded"}, {"measurement": "tumor growth, combination effect", "setting": "[3]", "value": "clear synergy"}, {"measurement": "frequency of IFNγ+ Tregs (percentage of total tumor-infiltrating Tregs)", "setting": "[4]", "value": "8.9 ± 1.01", "unit": "%"}, {"measurement": "MALT1 inhibition", "setting": "[5]; 3 μM", "value": "roughly 75%"}, {"measurement": "MALT1 inhibition", "setting": "[5]; 10 μM", "value": "~95", "unit": "%"}, {"measurement": "IC50", "setting": "[5]; read-out: IC50 (MALT1-cleaved CYLD-ct), murine splenic CD4+ T cells stimulated with PMA/ionomycin", "value": 1130, "unit": "nM"}, {"measurement": "viability of tumor spheroids lacking immune cells and tumor stroma", "setting": "[6]", "value": "not affected"}, {"measurement": "antitumor activity in MDOTS with anti-IFNγ neutralizing antibody", "setting": "[7]; 3 μM + anti-mouse IFNγ 10 μg/mL", "value": "reversed"}, {"measurement": "antitumor activity in MDOTS", "setting": "[7]; 3 μM", "value": "active"}]}, {"smiles": "CN1CCC[C@H](CN2c3ccccc3Sc3ccccc32)C1.O=C(O)CCC(=O)O", "note": "[MPT-0118, (S)-mepazine succinate]", "values": [{"measurement": "tumor growth, comparison of both salt forms", "setting": "[2]", "value": "comparable effects on tumor growth"}, {"measurement": "tumor growth, combination effect", "setting": "[2]", "value": "clear synergy"}, {"measurement": "tumor growth response", "setting": "[2]", "value": "consistently responded"}, {"measurement": "tumor growth, combination effect", "setting": "[3]", "value": "clear synergy"}, {"measurement": "frequency of IFNγ+ Tregs (percentage of total tumor-infiltrating Tregs)", "setting": "[4]", "value": "8.9 ± 1.01", "unit": "%"}, {"measurement": "peak concentrations in mouse plasma", "setting": "[8]", "value": "≤ 1.3", "unit": "µM"}, {"measurement": "drug concentrations in tumor tissue", "setting": "[8]; over the following 24 hours", "value": "3000 to 10000", "unit": "nM"}, {"measurement": "circulating Treg frequencies", "setting": "[9]", "value": "No change; also recorded: no effect"}, {"measurement": "effects on PDOTS with anti-IFNγ neutralizing antibody", "setting": "[10]", "value": "reversed"}]}, {"smiles": "CO[C@@H](C)c1c(NC(=O)Nc2ccnc(C(F)(F)F)c2)cnc2cc(Cl)nn12", "note": "[MLT-943]", "values": [{"measurement": "IC50", "setting": "[11]", "value": "< 10", "unit": "nM"}, {"measurement": "Treg numbers", "setting": "[12]", "value": "rapid reduction of Tregs"}, {"measurement": "pathology developing after Treg reduction", "setting": "[12]", "value": "reversible immune dysregulation, polyendocrinopathy, enteropathy, X-linked (IPEX)-like pathology"}, {"measurement": "Treg numbers", "setting": "[13]", "value": "rapid reduction of Tregs"}]}, {"smiles": "CN1CCCC(CN2c3ccccc3Sc3ccccc32)C1", "note": "(racemic) [mepazine racemate, mepazine]", "values": [{"measurement": "Treg frequencies in peripheral blood", "setting": "[14]", "value": "no effect"}]}, {"smiles": "CN1CCC[C@H](CN2c3ccccc3Sc3ccccc32)C1", "note": "[(S)-mepazine]", "values": [{"measurement": "pKa", "setting": "[15]", "value": 9.2}, {"measurement": "logP", "setting": "[16]", "value": 5.29}, {"measurement": "solubility (in words)", "setting": "[17]", "value": "apparent pH-dependent solubility"}, {"measurement": "mean apparent AB permeability coefficient", "setting": "[18]", "value": "13.73 ± 0.15 × 10^−6 cm/s"}, {"measurement": "P-gp substrate", "setting": "[19]", "value": "not a P-gp substrate"}, {"measurement": "Tmax", "setting": "[20]", "value": "≤ 2", "unit": "h"}]}]}
